These results are taken from ChEMBL document CHEMBL4513216, “Probing the Open Global Health Chemical Diversity Library for Multistage-Active Starting Points for Next-Generation Antimalarials” (ACS Infect Dis, 2020).

The series in a line: Toxicity liver stage against HepG2, at 10uM. The series is classed as cell-based. Details: test concentration 10 uM, cell line HepG2-A16-CD81EGFP. Particulars: human, HepG2-A16-CD81EGFP cells; read-out: INHIBITION
In a few lines:
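Uninfected HepG2-A16-CD81EGFP cells, 3 × 10^3 per well, 1536-well, plated on prespotted compound at 10 μM final, parasite-free screening media added to match infected plates; puromycin 10 μM positive, DMSO 0.5% negative; run in parallel with 48 h PbLuc assay at 37 °C, 5% CO2; viability by CellTiter-Glo luminescence, normalized to controls.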
As to `CC(=O)NCCC(=O)NCc1cccnc1-n1cnc2ccccc21`, the cytotoxicity at 10 µM was -14.2%. For `CC(C)NC(=O)C[C@@H]1CCNC[C@@H]1Cc1cc(-c2ccccc2)on1` the value was -0.626%; for `O=C1CSC(c2ccc(O)cc2)c2c(n(C3CCOCC3)[nH]c2=O)N1` (configuration not stated), 2.84%. For `O=S(=O)(NCC(c1ccsc1)N1CCCCCC1)c1cccs1` (configuration not stated) the value was 2%; for `CCOCC(=O)NCC1CCN(Cc2ccsc2)CC1`, 11.1%; for `CSc1ccccc1NC(=O)C1CSc2ncc(C)c(=O)n2C1` (configuration not stated), -1.31%. Then `CC(=O)N1CCC2(CC1)C(=O)N(c1ccc(C)nc1)CCN2CC(C)C`, with 22.2%.

Regarding `O=C(C1CC=CC1)N1CCC2(CCN(Cc3cccc(F)c3)CC2)C1`, the cytotoxicity at 10 µM was -4.48%. Then `O=C(C1CC1)N1CCC2(COCc3cnc(N4CCOCC4)nc32)C1` (configuration not stated), with 5.31%; and `Cc1ccc(C(=O)Oc2cc(=O)n3cccc(C)c3n2)cc1`, with 5.62%; and `Cc1nc2c(c(NCCCN3CCOCC3)n1)CCN(C)C2`, with 8.12%. For `O=C(c1ccco1)N1CCCC(c2cc(C(F)(F)F)n3ncnc3n2)C1` (configuration not stated) the value was -3.55%; for `Cc1cc(C)c2cc(CNCc3ccco3)c3nn(C)c(=O)n3c2c1`, -13.6%; for `Cc1cncc(C2CCCN(Cc3ccncc3)C2)n1` (configuration not stated), -9.8%.

`CC(C)NC(=O)N1CCC(c2nnc3n2CCNC3)CC1`: the cytotoxicity at 10 µM came out at 10.4%. Take `CCc1nnsc1C(=O)NCc1nnc2n1CCC2`: the cytotoxicity at 10 µM came out at 0.371%. Regarding `COc1ccc(C(=O)N2CCOc3ccncc32)cc1`, the cytotoxicity at 10 µM turned out to be 12.8%. With `CCN(CC)c1ncc(Cl)c(C(=O)NC2CCC(O)CC2)n1` (configuration not stated), the cytotoxicity at 10 µM was -43.5%. Then `O=C(NCC1(O)CCC1)c1c(O)cc(F)cc1F`, with 6.22%; and `N#Cc1ccccc1CN1CCc2sccc2C1`, with -0.572%. For `CCCN(Cc1ccccc1O)C(=O)Nc1cnn(CCOC)c1` the value was 23.8%. For `CC(Oc1cccc(Cl)c1)C(=O)Nc1cnn(CCN(C)C)c1` (configuration not stated) the value was -12.5%. On to `Cc1cc(C2NC(=O)CN2Cc2ccc(Br)cc2)cc(C)c1O` (configuration not stated), for which the cytotoxicity at 10 µM was 4.12%.

Take `Cn1c(=O)[nH]c2cc(C(=O)OCCCn3ccccc3=O)ccc21`: the cytotoxicity at 10 µM was determined as 1.34%. On to `Cc1ccc(-c2cc(CNCCn3cc(C)cn3)on2)cc1`, for which the cytotoxicity at 10 µM was -7.22%. Then `CCCn1cc(NC(=O)c2ccc(S(=O)(=O)CC)cc2)ccc1=O`, with 2.99%; and `Cc1cnc(CN(C)Cc2cc3c(cc2OC(F)F)OCO3)o1`, with -8.78%.

As for `Cc1cnc(CN(C)C2CCN(Cc3ccc(Cl)s3)C2)o1` (configuration not stated), the cytotoxicity at 10 µM turned out to be 5.33%. As for `CCn1ccnc1CNCC(c1ccc(C)s1)N1CCOCC1` (configuration not stated), the cytotoxicity at 10 µM turned out to be 6.41%.

On to `COc1cccc(CN(C)C(=O)CN2CCN(c3nccs3)CC2)c1`, for which the cytotoxicity at 10 µM is -3.98%. For `O=c1oc(-c2cccs2)nn1CC(O)c1ccc2c(c1)CCC2` (configuration not stated) the value was 5.33%.

`COCCN1CCCC1c1cccc2c1OCCO2` (configuration not stated): the cytotoxicity at 10 µM is -9.54%.

As to `CNC(=O)CCNC(=O)Nc1cccc(Cl)c1SC(F)F`, the cytotoxicity at 10 µM worked out at 1.29%. Consider `c1cnnc(N2CCCC(NCc3nc(-c4cccs4)no3)C2)c1` (configuration not stated), for which the cytotoxicity at 10 µM came out at 15.8%. Turning to `COCCN(Cc1cccnc1)S(=O)(=O)c1cc(C)ccc1F`, the cytotoxicity at 10 µM was found to be 10.3%. Take `CC1CCCCN1C(=O)c1n[nH]c(=O)c2ccccc12` (configuration not stated): the cytotoxicity at 10 µM was -0.402%. Consider `CCN(CC)C(=O)CN(C)C(=O)c1ccc(-c2ccsc2)nc1C`, for which the cytotoxicity at 10 µM is 18.1%. Then `CC(CNS(C)(=O)=O)c1ccc(F)c(F)c1` (configuration not stated), with -4.71%; and `CN(C)c1ccc(CCCNC(=O)NCC(O)c2cccs2)cc1` (configuration not stated), with -2.59%. Then `CN(Cc1ccco1)C(=O)Nc1ccc(=O)n(C)c1`, with -43.1%; and `CC(NC(=O)N(C)Cc1ccncc1)c1cn(-c2ccccc2)nn1` (configuration not stated), with -47.7%; and `CC(C)Cc1nc(CN(C)CCOc2ccc(F)cc2)no1`, with -4.68%. As for `Cn1cnnc1C1CCCN(C(=O)c2cc(-c3ccccc3)on2)C1` (configuration not stated), the cytotoxicity at 10 µM is 7.36%. Consider `CC(NC(=O)Cc1cccs1)(C(N)=O)c1cccc(Cl)c1` (configuration not stated), for which the cytotoxicity at 10 µM was found to be 11.3%. For `Cc1cc(CS(=O)(=O)C(C)C(=O)N(C)c2ccccc2)on1` (configuration not stated) the value was 2.74%; for `COC(=O)CCN(C)Cc1cc(Br)cs1`, 0.311%; for `CC(C)n1c2ccccc2c2c1cc(C(=O)NC1CC1)n2C(=O)N(C)C`, -109%. As for `Cn1cc(C[C@H]2[C@H](O)CCN2C(=O)c2ccsc2)cn1`, the cytotoxicity at 10 µM is -72.6%. For `COc1cccc([C@H]2CN(C(=O)c3scc4c3CCCC4)C[C@@H]2N)c1`, the cytotoxicity at 10 µM was -3.45%. For `CC(CCCC(C)(C)O)Nc1ccc(-c2nccn2C)nn1` (configuration not stated) the value was 3.96%; for `c1cnn(Cc2ccc(CN3CCC4(CCNCC4)C3)cc2)c1`, -15.6%.

As to `Cc1ccc(N2CCN(c3ccccc3C)CC2C)nn1` (configuration not stated), the cytotoxicity at 10 µM was found to be 13.2%.

On to `O[C@@H]1CN(c2cnc3ccccc3n2)CC[C@H]1c1ccc2c(c1)OCO2`, for which the cytotoxicity at 10 µM was determined as 22.4%. Consider `NCc1cc(NCC(c2ccccn2)N2CCOCC2)ncn1` (configuration not stated), for which the cytotoxicity at 10 µM is -47.5%. `Cc1ccc(-n2cccn2)cc1S(=O)(=O)N1C[C@H](C2CC2)[C@@H](N)C1`: the cytotoxicity at 10 µM was 0.479%. `CN1CC2(CCCN(c3cc(N4CCCCC4)ncn3)C2)OC1=O` (configuration not stated): the cytotoxicity at 10 µM is -39.7%. With `CCCn1cc(C(=O)NCC(=O)NC2CC2)c(C)n1`, the cytotoxicity at 10 µM is -3.91%.

Regarding `CCC(CC)CN1CCC(n2cc(C3CCCC3)nn2)CC1`, the cytotoxicity at 10 µM worked out at 3.92%. Take `CCC(CNc1ncnc2oc(C)nc12)Cc1ccccc1` (configuration not stated): the cytotoxicity at 10 µM worked out at 1.23%. Then `COCCNc1cc(-c2ccccc2C(N)=O)c2cc[nH]c2n1`, with -2.32%; and `CCNCCOc1ccc(-c2cc(N)nc3[nH]ccc23)cc1`, with 24.3%; and `N[C@@H]1CC[C@H](C(=O)NCCn2cc(Cl)cn2)C1`, with -36.4%. Take `OC1(CN2CCCCC2)CCN(c2ccc(C(F)(F)F)cn2)C1` (configuration not stated): the cytotoxicity at 10 µM is -11%. For `Cc1cc(C)n(CC(C)NCc2cnc3c(C)cccn23)n1` (configuration not stated), the cytotoxicity at 10 µM worked out at 1.44%. For `COC(=O)[C@H]1C[C@@H](O)CCN1S(=O)(=O)c1cc(C)c(Cl)cc1C` the value was -0.566%. Regarding `Cc1nc(C)c(C)c(NCCSc2ccccn2)n1`, the cytotoxicity at 10 µM is -4.23%. Take `CN(C)C(=O)c1cc(-c2cnc(N)nc2)nc2cc(F)ccc12`: the cytotoxicity at 10 µM was found to be 2.54%. On to `COc1coc(CN2CCCC(CCc3ccccc3F)C2)cc1=O` (configuration not stated), for which the cytotoxicity at 10 µM was -1.62%. Then `CCCS(=O)(=O)N1CCN(c2ccnc(N3CCCCC3)n2)CC1`, with 0.805%; and `CNC(=O)Cn1c(-c2ccco2)nn(-c2ccccc2OC)c1=O`, with 2.51%. In the case of `CCn1ccnc1C1CCN(Cc2cccc(Cl)c2)CC1`, the cytotoxicity at 10 µM is -9.45%.

As to `O=C(Cc1ccc(O)c(Cl)c1)N1CCCCC1CCn1cccn1` (configuration not stated), the cytotoxicity at 10 µM is -13.6%.

As to `Cc1cc(C)n(NC(=O)c2ccc(Cl)cc2Cl)c(=O)c1`, the cytotoxicity at 10 µM was -7.05%. Then `CN1CCCC[C@@H]2[C@H]1[C@@H](c1ccccc1)CCN2C(=O)c1ccccc1`, with -4.3%; and `CC(C)c1ccc(CN2CCN(C(=O)c3cc(C4CC4)[nH]n3)CC2)cc1`, with 39.7%. For `O=C(NCCCNc1ccc(C(F)(F)F)cn1)c1ccc2c(c1)OCO2`, the cytotoxicity at 10 µM was -8.51%. For `O=C(CS(=O)(=O)Cc1cc(Cl)c2c(c1)OCCCO2)NCC1CC1` the value was 1.07%; for `CCCC(C#N)NC(=O)c1cc(Br)c2c(c1)OCCO2` (configuration not stated), -9.2%.

As for `CCc1nc2n(n1)CC(NCc1nnc(C(C)C)o1)CC2` (configuration not stated), the cytotoxicity at 10 µM was -15.7%. For `CC(=O)NCCNC(=O)CN1CCCC1c1c(C)nn(C)c1C` (configuration not stated) the value was -25.1%; for `CC(C)(C)c1nnc(CN2CCOC(Cn3cccn3)C2)o1` (configuration not stated), -10.2%. `COc1cc(CNCc2ccc(NC(=O)NC(C)C)cc2)cc(OC)c1`: the cytotoxicity at 10 µM stood at 0.347%.

Consider `CC(C)c1nc(CC(=O)Nc2nc(CN3CCCCCC3)cs2)cs1`, for which the cytotoxicity at 10 µM worked out at 6.02%. Turning to `CCN1CCC2(CC1)OCCN2C(=O)c1cc(Cl)c(OC)c(Cl)c1`, the cytotoxicity at 10 µM amounted to 9.31%. With `CCOc1ccc(CNCC(O)c2ccccc2)cc1Cl` (configuration not stated), the cytotoxicity at 10 µM was -3.4%.

Consider `O=C(COC[C@]12COC[C@H]1CN(C1CCC1)C2)N1CCCC1`, for which the cytotoxicity at 10 µM is -102%.

As for `CC(C)c1ccc(CN2CCC3(CCCN(c4nncs4)C3)C2)cc1` (configuration not stated), the cytotoxicity at 10 µM was -1.15%. Then `CCOC(=O)[C@]12CCCN(Cc3cccs3)C[C@H]1CN(CC(C)C)C2`, with 10.8%; and `COc1ccccc1C(=O)N1Cc2cc(C)ccc2OCC1CN(C)C` (configuration not stated), with 5.2%; and `c1cnc(N2CCCC(NCc3ccc(-n4ccnc4)cc3)C2)nc1` (configuration not stated), with -7.55%.

Regarding `c1cnc(NCc2cncc3c2CCN(Cc2ccsc2)C3)nc1`, the cytotoxicity at 10 µM is -74.4%. Take `COc1ccccc1CN1C[C@@H]2COC[C@]2(COCc2ccncc2)C1`: the cytotoxicity at 10 µM is -70.9%.

As for `Fc1cnc(N2C[C@H]3CN(Cc4cccc(F)c4)C[C@H]3C2)nc1`, the cytotoxicity at 10 µM worked out at 10.4%. For `CN(C)C(=O)CN1C[C@H]2CCN(Cc3ccccc3)CC[C@H]2S1(=O)=O` the value was 9.82%. In the case of `Cc1nc(CN2CCc3ncnc(-c4ccsc4)c3CC2)cs1`, the cytotoxicity at 10 µM is -79.8%. For `CC(Cc1ccccc1F)NC(=O)CCC1=NC(=C2N=CN=N2)NO1` (configuration not stated) the value was 7.69%; for `CCNc1ncc(CN2C[C@@H]3CC[C@H]2CN(C(=O)C2CCC2)C3)cn1`, 6.29%.
